# Shown is part of a subset that was picked to be rich in hits.
# HCT116 bCat-KO: primary screen for growth suppressors in beta-catenin knockout HCT116 cells (colon tumor, human) | HCT116 beta-catenin knockout viability, CellTiter-Glo, 60 h; active compounds read low | viability, % at 10 µM | 140,000 compounds, 1.5% hits;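 active means viability at or under a set limit, the compound median less 4 SD, cut at about 6% in these data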;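 further: 0% = Hyamine 1622 control at 20 µM and 100% = untreated cell control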
# PTEN del growth: growth suppression of PTEN-null HCT116, primary screen, cell-based, CellTiter-Glo; AID 827, 2007; 140,000 compounds, 1.2% hits; viability, % at 10 µM; HCT116 PTEN-null viability, 60 h; active compounds read low;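 active means viability at or below a set limit, 4 SD under the median of all tested compounds, cut at about 3.7% in these data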;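 further: PTEN knockout HCT116 line with beta catenin targeted HCT116 as companion control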
# HUVEC prolif 384: inhibitors of HUVEC proliferation, primary screen, cell-based, 384-well; 86,000 compounds, 1.1% hits; CellTiter-Glo luminescence, 72 h; active compounds read low; viability, % at 10 µM (by protocol); AID 648, 2007;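 active means viability at or below 30%; inactive means viability above 30%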;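 further: 100% = median luminescence of DMSO-only cell control wells on each plate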
# Pyk2 oligo antag: antagonists of Pyk2 self-association, primary screen, Q293 cells, FERM NanoBiT luminescence, HTS. Protein-tyrosine kinase 2-beta (Homo sapiens), Q14289. active compounds read low. z-score (the deposit names both 25 µM and 10 µM). 99,000 compounds, 0.83% hits. AID 1347419, 2020;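 active means Z-score of -3 or lower, scaled per plate to the spread of control and sample wells; inactive means z-score above -3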;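 further: negative z-score means lost luminescence so less FERM oligomerization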
# Target sequence (Q14289 whole entry, looked up): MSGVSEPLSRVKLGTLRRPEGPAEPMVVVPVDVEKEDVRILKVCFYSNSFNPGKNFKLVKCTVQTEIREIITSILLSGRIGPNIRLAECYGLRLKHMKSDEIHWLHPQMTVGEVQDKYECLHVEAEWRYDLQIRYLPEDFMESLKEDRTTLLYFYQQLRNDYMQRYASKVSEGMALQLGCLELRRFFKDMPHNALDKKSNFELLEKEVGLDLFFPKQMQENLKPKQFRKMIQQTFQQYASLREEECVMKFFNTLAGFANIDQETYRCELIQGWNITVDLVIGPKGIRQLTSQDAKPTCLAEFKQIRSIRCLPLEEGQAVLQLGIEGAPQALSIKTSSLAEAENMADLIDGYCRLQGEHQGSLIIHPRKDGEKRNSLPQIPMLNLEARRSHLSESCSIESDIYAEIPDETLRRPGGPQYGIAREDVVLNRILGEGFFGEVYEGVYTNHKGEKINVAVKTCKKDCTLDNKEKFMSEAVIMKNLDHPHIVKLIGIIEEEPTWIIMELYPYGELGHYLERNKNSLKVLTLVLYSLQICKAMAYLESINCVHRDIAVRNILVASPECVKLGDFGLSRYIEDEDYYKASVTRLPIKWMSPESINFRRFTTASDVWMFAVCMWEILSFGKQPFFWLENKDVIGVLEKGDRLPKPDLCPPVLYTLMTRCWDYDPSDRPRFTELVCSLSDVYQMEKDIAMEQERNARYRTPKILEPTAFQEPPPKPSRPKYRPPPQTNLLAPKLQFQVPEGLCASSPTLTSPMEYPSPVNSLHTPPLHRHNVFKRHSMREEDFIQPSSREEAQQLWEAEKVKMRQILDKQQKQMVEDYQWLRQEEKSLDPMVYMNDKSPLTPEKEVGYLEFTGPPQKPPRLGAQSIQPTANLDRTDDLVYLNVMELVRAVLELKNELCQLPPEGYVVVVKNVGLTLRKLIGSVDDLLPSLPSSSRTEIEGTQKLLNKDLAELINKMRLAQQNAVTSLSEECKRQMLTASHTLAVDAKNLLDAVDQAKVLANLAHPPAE
# Lung fibro prol: antiproliferative effect on LL 47 fibroblasts – human, LL 47 cells, CellTiter-Glo luminescence, primary screen. AID 719, 2007. viability, % at 10 µM. LL 47 human lung fibroblast viability, ATP luminescence; active compounds read low. 85,000 compounds, 1.1% hits;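 active means viability at or below 50% in the single dose screen; inactive means viability above 50%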;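 further: compound exposure lasted 72 h before the ATP readout; 100% = median luminescence of untreated cell-only wells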
#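 Assay system: human lung fibroblast line LL 47, low passage. Input: 1,150 fibroblasts seeded per well. Times: overnight cell rest, 72 h compound treatment at 37 °C. Evaluation: % viability of median cell-only signal. Technique: luminescent ATP detection, CellTiter-Glo. Control set: cell-only wells, no compound.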
# H69AR growth 86K: proliferation blockers of H69AR lung cancer cells, primary screen, cell-based, human, 86K library. H69AR lung tumor viability, ATP luminescence, 72 h; active compounds read low. viability, % at 10 µM. 85,000 compounds, 6% hits;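 active means viability at or below 40%; inactive means viability above 40%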;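 further: multidrug resistant small cell line overexpressing MRP-1 efflux transporter; 100% = mean luminescence of untreated control wells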
# * = called active by the depositor; / = no result shown.
SMILES,HCT116 bCat-KO,PTEN del growth,HUVEC prolif 384,Pyk2 oligo antag,Lung fibro prol,H69AR growth 86K
COc1ccc(C(CCNC(C)c2ccccc2)c2ccc(F)cc2)cc1 (stereo not given),1.4*,1.4*,/,/,/,/
COC(=O)Nc1nc2ccc(C(=O)c3ccccc3)cc2[nH]1,/,/,37,/,50,33*
CC1=C(C(=O)Nc2ccccc2)C(c2ccncc2)C(C#N)=C(SCC(=O)Nc2ccccc2)N1 (stereo not given),87,93,91,0.88,102,11*
CCOc1cc(-n2cnnn2)c(OCC)cc1NC(=O)c1cc2ccc(N(CC)CC)cc2oc1=O,/,/,34,/,86,13*
Cc1ccc2[nH]c(=O)c(C3C(C#N)=C(N)Oc4c3ccc3cccnc43)cc2c1 (stereo not given),10,8,4.9*,-1.1,69,10*
CCOc1ccc2nc(NC(=O)CSc3nc4cccnc4n3C)sc2c1,81,74,68,0.25,97,26*
OC1CCN(c2c3c(nc4cc(-c5cccc(F)c5)nn24)CCCC3)CC1,74,61,74,-2.4,98,95
CCOC(=O)NC(NCCc1ccccc1)(C(F)(F)F)C(F)(F)F,101,104,98,-0.61,98,12*
O=C(Nc1ccc2c(c1)OCCO2)c1ccc(Cl)c([N+](=O)[O-])c1,51,66,/,/,/,/
O=C(NCC(c1ccco1)N1CCN(c2ccc(F)cc2)CC1)OCc1ccccc1 (stereo not given),72,71,/,-3*,/,/
Cc1cccc(NC(=O)CCN2C(=O)C3C4C=CC(C4)C3C2=O)c1 (stereo not given),95,93,92,-0.3,108,96
C=CCOC(=O)/C(=C/c1cccc2ccccc12)NC(=O)c1ccccc1,88,88,/,/,/,/
Cc1cccc(N(CC(=O)NCc2ccc3c(c2)OCO3)C(=O)CCC(=O)Nc2ccccn2)c1C,85,79,92,-3.1*,100,85
CO/N=C(\c1nonc1N)N1CCN(c2ccc(Cl)cc2[N+](=O)[O-])CC1,74,69,/,-1.1,/,/
CCCC(=Nc1ccc(N)cc1)C1=C(O)C(C(=O)OC)C(C)(C)CC1=O (stereo not given),104,96,88,-0.12,100,20*
Cc1onc(-c2ccccc2)c1C(=O)Nc1nc2c(s1)CCCC2,85,76,84,-3.4*,85,46
Cn1c(NCc2ccco2)nc2c1c(=O)n(Cc1ccc(Cl)c(Cl)c1)c(=O)n2C,24,27,84,-1.2,89,79
CSc1nc(C)cc(-n2ccc(=O)[nH]c2=O)n1,89,94,103,0.12,90,92
Cc1c(NC(=S)NC(NC(=O)C(C)C)C(Cl)(Cl)Cl)c(=O)n(-c2ccccc2)n1C (stereo not given),91,94,/,/,/,/
c1ccc(-n2nnc3cnccc32)cc1,99,94,99,0.52,99,82
N#Cc1c2n(c3c(=O)n(Cc4ccc(Cl)cc4)cnc13)CCCCC2,102,95,99,-3.2*,89,81
CCc1ccccc1-n1c(SCC(=O)Nc2ccc3c(c2)OCCO3)nc2[nH]ncc2c1=O,93,87,77,-2.3,75,39*
c1ccc2c(CCNc3ncnc4nc[nH]c34)c[nH]c2c1,47,38,65,/,84,20*
O=C(NC(c1ccc(Cl)cc1)c1cc(Cl)c2cccnc2c1O)c1cccnc1 (stereo not given),9,13,/,/,/,/
CC(=O)c1coc2ccc(OCC(=O)O)cc12,94,97,81,0.68,91,60
SMILES,HCT116 bCat-KO,PTEN del growth,HUVEC prolif 384,Pyk2 oligo antag,Lung fibro prol,H69AR growth 86K
Cc1ccc(C)c(C(=O)COC(=O)c2cc([N+](=O)[O-])ccc2NCCO)c1,86,75,/,/,/,/
Nc1nc(NC(=O)c2ccccc2)nn1-c1ccccc1,92,105,/,/,/,/
COc1ccc(CCNC(=O)Cn2c(=O)cnc3ccccc32)cc1,35,43,60,-0.01,62,25*
CC(=O)N1CCC(N(CCCOC(C)C)C(=O)Nc2ccc(Cl)cc2)CC1,/,/,94,/,104,97
Cc1nn(-c2ccccn2)c2c1-c1nc(N3CCOCC3)ncc1CC2,79,68,63,-1.4,93,10*
CN(C)c1cccc2c(C=C(C#N)C#N)ccc(N(C)C)c12,73,76,/,/,/,/
O=C(CSc1ccccc1)NCCSCc1ccccc1,90,95,/,/,/,/
CNc1ccc(Br)cc(C(=O)/C=C/c2cccc(OC)c2)c1=O,24,25,22*,0.88,8.8*,-0.2*
CC1CCC(NC(=O)c2ccc(NC(=O)c3ccc(=O)[nH]c3)cc2)CC1 (stereo not given),70,84,/,/,/,/
N#Cc1cn(Cc2cccc(Cl)c2)c2ccccc12,73,80,58,-1.4,90,63
O=C(NNC(=O)c1cc(-c2ccccc2)n(-c2ccccc2)n1)c1cccc([N+](=O)[O-])c1,94,93,/,/,/,/
Cc1ccc(N/C=C/C(=O)c2sc(-c3ccccc3)nc2C)cc1,66,62,/,1.2,/,/
Cc1cccc2sc(NNC(=O)c3ccc(S(=O)(=O)N4CC(C)CC(C)C4)cc3)nc12 (stereo not given),2.2*,1.9*,/,/,/,/
COc1ccc(C(=O)NC(C(=O)NCC(=O)Nc2c(C)cccc2C)C(C)C)cc1 (stereo not given),94,90,/,/,/,/
O=C(O)CCc1nc2cccnc2n1Cc1ccccc1,95,96,101,-0.17,96,73
COc1ccc(C2NC(=S)N(c3ccccc3)C(C)=C2C(=O)Nc2ccccc2)cc1 (stereo not given),85,96,88,-0.43,92,90
Cn1c(O)c(C(C#N)=C2N=c3ccccc3=N2)c2ccccc21,86,74,50,-1.1,74,14*
N#C/C(=C\c1sc(N2CCOCC2)nc1-c1ccccc1)C(=O)Nc1cccc2ccccc12,3.9*,2.3*,/,/,/,/
O=C(COC(=O)c1n[nH]c2ccccc12)NC(=O)NC1CCCC1,97,105,98,-1.6,102,92
COC(=O)C1=C(C)NC(C)=C(C(=O)OC)C1c1cc2cc(C)ccc2[nH]c1=O,93,87,100,0.33,103,89

# Screening data (PubChem)
